KCNQ1 block – inhibitors of human KCNQ1 channel, primary screen, cell-based, thallium flux, high-throughput; 310,000 compounds, 1.3% hits; B-score at 10 µM; CHO-K1 KCNQ1, FluxOR thallium flux fluorescence; stronger effect = higher value; Potassium voltage-gated channel subfamily KQT member 1 (Homo sapiens), P51787; AID 2642, 2010;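 active = compounds whose thallium flux B-score, printed positive for inhibition, exceeds three library SD while starting fluorescence stays within three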;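 also: channel opened by potassium depolarization with thallium stimulus after 20 min compound exposure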
Target sequence (P51787 whole entry, looked up): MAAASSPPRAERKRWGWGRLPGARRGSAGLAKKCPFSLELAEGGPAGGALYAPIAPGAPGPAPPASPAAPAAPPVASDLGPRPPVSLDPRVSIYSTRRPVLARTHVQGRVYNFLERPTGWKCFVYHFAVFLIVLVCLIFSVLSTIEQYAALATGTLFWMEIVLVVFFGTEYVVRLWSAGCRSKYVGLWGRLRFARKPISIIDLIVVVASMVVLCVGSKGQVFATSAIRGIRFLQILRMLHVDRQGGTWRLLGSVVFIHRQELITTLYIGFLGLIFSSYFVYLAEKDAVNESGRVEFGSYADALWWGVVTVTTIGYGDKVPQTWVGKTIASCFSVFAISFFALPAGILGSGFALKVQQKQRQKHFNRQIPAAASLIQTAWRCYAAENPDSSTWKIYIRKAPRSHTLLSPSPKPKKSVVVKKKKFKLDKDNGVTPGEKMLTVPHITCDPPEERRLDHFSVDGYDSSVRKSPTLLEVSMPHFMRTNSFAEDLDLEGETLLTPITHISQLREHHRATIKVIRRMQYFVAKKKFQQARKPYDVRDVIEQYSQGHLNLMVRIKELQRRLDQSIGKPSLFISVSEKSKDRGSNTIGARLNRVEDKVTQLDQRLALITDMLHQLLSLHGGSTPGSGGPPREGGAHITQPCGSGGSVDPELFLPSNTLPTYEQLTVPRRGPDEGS
KCC2 mod – KCC2 cotransporter modulators, thallium flux, primary screen, cell-based, HEK293 KCC2, FluoZin-2 fluorescence, MLSMR; KCC2 cells, thallium flux FluoZin-2 fluorescence; B-score of Tl+ flux slope (higher = more flux/activation; lower = inhibition) at 10 µM; 190,000 compounds, 2.2% hits; AID 1456, 2008;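 active = thallium flux slope and its plate-corrected score both differing from the plate sample mean at a set confidence after two filtering rounds, in either direction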;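 also: slope of fluorescence scaled to starting intensity during 10 to 20 s after thallium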
hERG rescue – hERG rescue from dofetilide block, primary screen, cell-based, CHO-hERG, FluxOR thallium flux, dofetilide IC70 | AID 1511, 2009 | 310,000 compounds, 0.51% hits | dofetilide IC70 present | activation (rescue from dofetilide block), less the hit threshold, % at 10 µM | Voltage-gated inwardly rectifying potassium channel KCNH2 (Homo sapiens), Q12809;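 active = activation above the mean of controls blocked by dofetilide plus 5 SD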;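 also: thallium influx through hERG after potassium depolarization seen as dye fluorescence rise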
KCNK3 block – human KCNK3 channel inhibitors, primary screen, CHO cells, FluxOR thallium flux, B-score; 340,000 compounds, 0.84% hits; FluxOR fluorescence; stronger effect = lower value; Potassium channel subfamily K member 3 (Homo sapiens), O14649; B-score at 10 µM;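 active = B-score under library mean minus 4 SD, starting fluorescence ratio at most library mean plus 5 SD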;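 also: more negative B-score means stronger inhibition of thallium flux through KCNK3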
KCNK9 block – KCNK9 potassium channel inhibitors, primary screen, HEK293 cells, thallium flux. B-score at 10 µM. 310,000 compounds, 1.2% hits. Potassium channel subfamily K member 9 (Homo sapiens), Q9NPC2. FluxOR thallium flux fluorescence; stronger effect = lower value;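 active = ratio B-score over 3 SD below the library mean, with starting fluorescence within 5 SD of its mean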;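 also: negative B-score means less thallium flux so channel inhibition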
KCNQ1 pot – potentiators or activators of KCNQ1 channel, primary screen, cell-based, thallium flux, high-throughput | Potassium voltage-gated channel subfamily KQT member 1 (Homo sapiens), P51787 | CHO-K1 KCNQ1, thallium flux FluxOR fluorescence; stronger effect = higher value | B-score at 10 µM | 310,000 compounds, 0.35% hits | AID 2648, 2010;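 active = fluorescence ratio B-score, a plate-corrected score, at least three library SD, with initial intensity B-score within 5 SD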
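Doses: Single concentration per compound, DMSO matched to controls | Test system: KCNQ1-transfected CHO-K1 cells | Timing: 90 min dye loading and 20 min compound exposure, both at room temperature | Measured by: Kinetic FluxOR thallium fluorescence, 10-s 1-Hz baseline, 110-s post-stimulus read | Medium: Assay buffer with matched DMSO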
KCC2 sec1 – KCC2 modulators in sodium-free buffer, confirmation, cell-based, HEK293 KCC2, thallium flux, secondary assay. shares compounds with KCC2 mod. FluoZin2 fluorescence; stronger effect = higher value. normalised thallium flux (F/F0 slope) at 10 µM. 3,700 compounds, 15% hits;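 active = thallium flux slope above the same plate's solvent-only control mean plus 3 SD; inconclusive = the two replicate wells disagree; inactive = no significant difference from solvent-only control wells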
KCC2 bumet counter – thallium flux persisting under bumetanide in KCC2 cells, confirmation, counter-screen for KCC2 modulator project, cell-based, HEK293 KCC2, FluoZin2, secondary assay 3 | shares compounds with KCC2 mod | HEK293-KCC2 + bumetanide/ouabain; stronger effect = higher value | normalized thallium flux at 10 µM | 3,700 compounds, 49% hits;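 active = thallium entry rate above the same plate's blocked-transporter control wells by more than 3 SD; inconclusive = the two repeat wells disagree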;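 also: raw slope of fluorescence over initial fluorescence between 10 and 20 s after thallium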
KCC2 secondary2 – KCC2 modulators without ouabain present, confirmation, cell-based, HEK293 KCC2, thallium flux, FluoZin2, secondary assay 2; shares compounds with KCC2 mod; thallium flux FluoZin2 fluorescence; actives lie on both sides; F/F0 rise rate, 10–20 s post-thallium; normalized thallium flux at 10 µM; 3,700 compounds, 23% hits; AID 1715, 2009;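 active = thallium flux slope more than 3 SD above or below the plate's solvent-only control mean, mostly below; inconclusive = the two repeat wells disagreed; inactive = no significant shift from solvent-only controls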;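 also: raw slope with 0.1% DMSO as baseline and bumetanide as block control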
HEK293 Tl flux – thallium flux modulation in parental HEK cells, confirmation, counter-screen for KCC2 modulator project, cell-based, counterscreen 1; 3,700 compounds, 46% hits; thallium flux rate (normalised fluorescence) at 10 µM; HEK293 parental cells, thallium flux FluoZin2, ouabain; baseline-ratio fluorescence slope, 10–20 s after thallium; shares compounds with KCC2 mod;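 active = thallium flux rate significantly above the same plate's solvent-only control wells, beyond their mean plus 3 SD; inconclusive = the two replicate wells gave conflicting results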
KCC2 retest ouab – KCC2 inhibitors and activators, ouabain retest, confirmation, HEK-KCC2 cells; shares compounds with KCC2 mod; HEK293-KCC2, thallium flux FluoZin2 fluorescence; bidirectional: low = inhibitor, high = activator; raw Tl+ flux slope (below DMSO = inhibition, above = activation) at 10 µM; 3,700 compounds, 48% hits;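 active = thallium flux slope beyond 3 SD from same-plate DMSO control mean in most replicates, usually higher, sometimes lower; inconclusive = repeat tests gave conflicting results; inactive = no significant difference from controls in most replicates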;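 also: slope of initial-normalized fluorescence between seconds 10 and 20 after thallium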
HEK293 Tl flux2 – native HEK Tl+ uptake effects, second counter-screen – HEK cells, counterscreen 2, counter-screen for KCC2 modulator project, confirmation; shares compounds with KCC2 mod; HEK293 parental, thallium flux FluoZin-2 fluorescence slope; thallium flux slope at 10 µM; 3,700 compounds, 33% hits; AID 1718, 2009;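 active = thallium flux slope above the same plate's solvent-control mean plus 3 SD in both duplicate wells; inconclusive = duplicate wells that disagreed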;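 also: run without ouabain in cells lacking the KCC2 cotransporter; slope of fluorescence scaled to its starting value between 10 and 20 s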
* = called active by the depositor. Shown are actives, neighbours in structure and some others; about 4.1% of the full set was active somewhere.

`CCCCCC(=O)Nc1nc(C)c(-c2csc(Nc3ccccc3OC)n2)s1` gave KCNQ1 block inactive, KCC2 mod -0.67, hERG rescue -5, KCNK3 block inactive, KCNK9 block inactive and KCNQ1 pot inactive.
O=C(OCC(=O)N1N=C(c2ccc(Cl)cc2)CC1c1ccco1)c1cncc(Br)c1 (stereo not given) was read as KCNK3 block inactive.
`CSCCC(NC(=O)c1ccccc1)C(=O)N1CCN(C(C)=O)CC1` (stereo not given) gave KCNK3 block inactive.
For COc1cc(C(=O)N(C)CCOc2ccc(C)cc2)ccc1OC1CCN(C(C)=O)CC1 the results were KCNQ1 block inactive, hERG rescue -3, KCNK3 block inactive, KCNK9 block inactive and KCNQ1 pot inactive.
Screening O=C(CSc1cccc2cccnc12)Nc1ccc(S(=O)(=O)N2CCOCC2)cc1 returned KCNQ1 block inactive, KCC2 mod 9.6*, hERG rescue -14, KCNK3 block inactive, KCNK9 block inactive, KCNQ1 pot inactive, KCC2 sec1 0.006, KCC2 bumet counter 0.02*, KCC2 secondary2 0.028, HEK293 Tl flux 0.016*, KCC2 retest ouab inconclusive and HEK293 Tl flux2 0.013*.
Screening Cc1cccc(OCC(=O)O/N=C(\N)c2ccncc2)c1 returned KCNQ1 block inactive, hERG rescue -7, KCNK3 block inactive, KCNK9 block inactive and KCNQ1 pot inactive.
O=C(CC(CC(=O)c1ccccc1)c1ccncc1)c1ccccc1 was read as KCNK3 block inactive.
S=c1[nH]nc(COc2ccccc2)n1/N=C/C=C/c1ccco1 was read as KCNQ1 block inactive, KCC2 mod 16*, hERG rescue -7, KCNK3 block inactive, KCNK9 block inactive, KCNQ1 pot inactive, KCC2 sec1 0.0072, KCC2 bumet counter 0.05*, KCC2 secondary2 0.027, HEK293 Tl flux 0.012*, KCC2 retest ouab 0.028* and HEK293 Tl flux2 inconclusive.
O=C(CCc1ccccc1)N[C@@H]1c2ccccc2CC[C@H]1OCc1ccccc1 was read as KCNK3 block inactive.
O=C(COc1ccc(F)cc1Cl)N(Cc1nnc(-c2ccccc2Cl)o1)C1CC1 was read as KCNQ1 block inactive, hERG rescue -3, KCNK3 block inactive, KCNK9 block inactive and KCNQ1 pot inactive.
For Cc1cc(C)c(C#N)c(OCC(=O)c2ccccc2)n1 the results were KCNQ1 block inactive, KCC2 mod -0.62, hERG rescue 2, KCNK3 block inactive, KCNK9 block inactive, KCNQ1 pot inactive, KCC2 sec1 0.018, KCC2 bumet counter 0.0049, KCC2 secondary2 inconclusive, HEK293 Tl flux 0.0073, KCC2 retest ouab 0.015 and HEK293 Tl flux2 0.01.
For Oc1c(C(c2ccccc2Cl)N2CCCC2)ccc2cccnc12 (stereo not given) the results were KCNQ1 block inactive, KCC2 mod 2.9*, hERG rescue -17, KCNK3 block inactive, KCNK9 block inactive, KCNQ1 pot inactive, KCC2 sec1 0.017, KCC2 bumet counter 0.0085*, KCC2 secondary2 0.03, HEK293 Tl flux 0.01*, KCC2 retest ouab 0.018 and HEK293 Tl flux2 0.013*.
For COC(=O)c1ccccc1S(=O)(=O)N1CCC(C(=O)OCc2ccc([N+](=O)[O-])cc2)CC1 the results were KCNQ1 block inactive, hERG rescue -8, KCNK3 block inactive, KCNK9 block inactive and KCNQ1 pot inactive.
Screening CSc1ccc(-c2nc3cnccn3c2Nc2ccc3c(c2)OCO3)cc1 returned KCNQ1 block inactive, KCC2 mod -0.64, hERG rescue -10, KCNK3 block inactive, KCNK9 block inactive and KCNQ1 pot inactive.
Screening CCn1c(SCC(=O)Nc2ccc(Cl)cc2)nc2nc3c(cc2c1=O)CCCC3 returned KCNQ1 block inactive, KCC2 mod 4.8*, hERG rescue -5, KCNK3 block inactive, KCNK9 block inactive, KCNQ1 pot inactive, KCC2 sec1 inconclusive, KCC2 bumet counter 0.015*, KCC2 secondary2 0.033, HEK293 Tl flux 0.013*, KCC2 retest ouab inconclusive and HEK293 Tl flux2 0.013*.
Screening Cc1onc(-c2ccccc2Cl)c1C(=O)NC(=S)Nc1ccccc1F returned KCNQ1 block inactive, KCC2 mod 54*, hERG rescue 1, KCNK3 block inactive, KCNK9 block inactive, KCNQ1 pot inactive, KCC2 sec1 0.015*, KCC2 bumet counter 0.099*, KCC2 secondary2 0.035, HEK293 Tl flux 0.044*, KCC2 retest ouab 0.041* and HEK293 Tl flux2 0.013*.

Assay outcomes (PubChem BioAssay)
